Reference: ChEMBL document CHEMBL4732211, “Multifunctional agents based on benzoxazolone as promising therapeutic drugs for diabetic nephropathy” (Eur J Med Chem, 2021)
Activity calls are given as the source filed them. The calls are words filed in the database; no cut-off is given here.

Legend:
Mus musculus [1] = test: Antioxidant activity in STZ-induced diabetic Kunming mouse assessed as rise in liver MDA level at 80 mg/kg, po administered QD via gavage for 4 weeks and measured at 6 hrs post-final drug dose relative to normal group; type: functional
Mus musculus [2] = test: Antioxidant activity in STZ-induced diabetic Kunming mouse assessed as increase in SOD level in kidney at 80 mg/kg, po administered daily via gavage for 8 weeks and measured at 6 hrs post-final drug dose; type: functional
[3] = Inhibition of polyol pathway in STZ-induced Kunming mouse model of diabetes assessed as decrease in sorbitol level in kidney cortex at 80 mg/kg, po administered QD via gavage for 4 weeks and measured at 6 hrs post-final drug dose by fluorospectrophotometric analysis; type: functional; conditions: 672 h
[4] = target: Aldo-keto reductase family 1 member B1 (Rattus norvegicus) (UniProt P07943); test: Uncompetitive inhibition of Wistar rat lens ALR2 at 2.5 mM using D,L-glyeraldehyde as substrate in presence of varying levels of NADPH by double reciprocal plot analysis; type: tissue-based
Procedure, shortened: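 Rat ALR2 kinetics run under the assay conditions with inhibitor at 10 and 5 nM. Either D,L-glyceraldehyde varied (7.5-0.94 mM) with cofactor 0.025 mM, or NADPH varied (25-3.125) with glyceraldehyde 2.5 mM. Mode assigned from double-reciprocal plots.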

Mus musculus [5] = test: Antidiabetic activity in STZ-induced Kunming mouse model of diabetes assessed as reduction in blood glucose level at 80 to 160 mg/kg, po administered daily via gavage for 8 weeks and measured at 2 to 5 hrs post-last drug dose; type: functional, organism-based; conditions: dose 80-160 mg/kg
Mus musculus [6] = test: Reno-protective activity in STZ-induced Kunming mouse model of diabetes assessed as urinary total protein excretion at 160 mg/kg, po administered daily via gavage for 8 weeks and measured at week 4 relative to control; type: functional; conditions: time 4 weeks
[7] = Inhibition of polyol pathway in STZ-induced Kunming mouse model of diabetes assessed as decrease in sorbitol level in kidney cortex at 160 mg/kg, po administered daily via gavage for 8 weeks and measured at 6 hrs post-final drug dose by fluorospectrophotometric analysis; type: functional; conditions: 1344 h
Mus musculus [8] = test: Antioxidant activity in STZ-induced diabetic Kunming mouse assessed as increase in GSH level in kidney at 160 mg/kg, po administered daily via gavage for 8 weeks and measured at 6 hrs post-final drug dose by microplate reader analysis; type: functional
Mus musculus [9] = test: Antioxidant activity in STZ-induced diabetic Kunming mouse assessed as reduction in liver MDA level at 80 mg/kg, po administered QD via gavage for 4 weeks and measured at 6 hrs post-final drug dose relative to STZ-treated group; type: functional; conditions: 672 h
Mus musculus [10] = test: Reno-protective activity in STZ-induced Kunming mouse model of diabetes assessed as reduction in albumin to creatinine ratio at 80 mg/kg, po administered daily via gavage for 8 weeks; type: functional; conditions: 1344 h
Mus musculus [11] = test: Antidiabetic activity in STZ-induced Kunming mouse model of diabetes assessed as reduction in blood glucose level at 80 mg/kg, po administered daily via gavage for 8 weeks and measured at week 4; type: functional; conditions: 672 h, time 4 weeks
Mus musculus [12] = test: Reno-protective activity in STZ-induced Kunming mouse model of diabetes assessed as reduction in kidney lesions and appearance of normal structure at 80 to 160 mg/kg, po administered daily via gavage for 8 weeks by H and E staining based histological analysis; type: functional, organism-based; conditions: dose 80-160 mg/kg
Mus musculus [13] = test: Reno-protective activity in STZ-induced Kunming mouse model of diabetes assessed as normal kidney structure at 80 mg/kg, po administered QD via gavage for 4 weeks by H and E staining based histological analysis; type: functional, organism-based
Mus musculus [14] = test: Reno-protective activity in STZ-induced Kunming mouse model of diabetes assessed as reduction in albumin to creatinine ratio at 160 mg/kg, po administered daily via gavage for 8 weeks; type: functional; conditions: 1344 h
Mus musculus [15] = test: Antidiabetic activity in STZ-induced Kunming mouse model of diabetes assessed as reduction in blood glucose level at 160 mg/kg, po administered daily via gavage for 8 weeks and measured at week 8; type: functional; conditions: 1344 h
Mus musculus [16] = test: Reno-protective activity in STZ-induced Kunming mouse model of diabetes assessed as reduction in albumin to creatinine ratio at 80 mg/kg, po administered QD via gavage for 4 weeks; type: functional; conditions: 672 h
Mus musculus [17] = test: Antidiabetic activity in STZ-induced Kunming mouse model of diabetes assessed as reduction in blood glucose level at 160 mg/kg, po administered daily via gavage for 8 weeks and measured at week 2; type: functional; conditions: 336 h, time 2 weeks
Mus musculus [18] = test: Reno-protective activity in STZ-induced Kunming mouse model of diabetes assessed as urinary total protein excretion at 160 mg/kg, po administered daily via gavage for 8 weeks and measured at week 8 relative to control; type: functional
[19] = Inhibition of polyol pathway in STZ-induced Kunming mouse model of diabetes assessed as decrease in sorbitol level in kidney cortex at 80 mg/kg, po administered daily via gavage for 8 weeks and measured at 6 hrs post-final drug dose by fluorospectrophotometric analysis; type: functional; conditions: 1344 h
[20] = target: Aldo-keto reductase family 1 member B1 (Rattus norvegicus) (UniProt P07943); test: Potency index, ratio of IC50 of epalrestat to IC50 of compound for inhibition of Wistar rat lens ALR2 using D,L-glyceraldehyde and NADPH as substrate preincubated for 10 mins followed by substrate addition and measured for 4 mins by spectrophotometric analysis; type: tissue-based; conditions: time 14.0 min
Procedure, shortened: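 Aldose reductases (ALR2, ALR1) prepared from Wistar rats (200-250 g). NADPH loss followed at 340 nm for 4 min after substrate start, following 10 min preincubation. ALR2: pH 6.2 phosphate, 30 °C, NADPH 0.10 mM, D,L-glyceraldehyde 10 mM. ALR1: pH 7.2, 37 °C, NADPH 0.12 mM, D-glucuronate 20 mM. 0.5% DMSO; non-enzymatic rate subtracted. IC50 from log dose-response with ≥3 concentrations (20-80% inhibition), triplicate.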

Mus musculus [21] = test: Antidiabetic activity in STZ-induced Kunming mouse model of diabetes assessed as reduction in blood glucose level at 80 mg/kg, po administered daily via gavage for 8 weeks and measured at week 8; type: functional; conditions: 1344 h
Mus musculus [22] = test: Reno-protective activity in STZ-induced Kunming mouse model of diabetes assessed as glomerular atrophy and inflammatory cell infiltration at 160 mg/kg, po administered daily via gavage for 8 weeks by H and E staining based histological analysis; type: functional, organism-based
Mus musculus [23] = test: Reno-protective activity in STZ-induced Kunming mouse model of diabetes assessed as urinary total protein excretion at 80 mg/kg, po administered daily via gavage for 8 weeks and measured at week 4 relative to control; type: functional; conditions: time 4 weeks
Mus musculus [24] = test: Antidiabetic activity in STZ-induced Kunming mouse model of diabetes assessed as reduction in blood glucose level at 80 mg/kg, po administered QD via gavage for 4 weeks and measured at week 2 to 4; type: functional, organism-based; conditions: time 2-4 weeks
Mus musculus [25] = test: Antioxidant activity in STZ-induced diabetic Kunming mouse assessed as reduction in liver MDA level at 80 mg/kg, po administered daily via gavage for 8 weeks and measured at 6 hrs post-final drug dose relative to normal group; type: functional; conditions: 1344 h
Mus musculus [26] = test: Antioxidant activity in STZ-induced diabetic Kunming mouse assessed as rise in liver MDA level at 160 mg/kg, po administered daily via gavage for 8 weeks and measured at 6 hrs post-final drug dose relative to normal group; type: functional
Mus musculus [27] = test: Reno-protective activity in STZ-induced Kunming mouse model of diabetes assessed as urinary total protein excretion at 80 mg/kg, po administered daily via gavage for 8 weeks and measured at week 8 relative to control; type: functional

COc1cc(/C=C/c2cccc3c2oc(=O)n3CC(=O)O)ccc1O
Activity (Mus musculus [1]): 15% | Activity (Mus musculus [2]): 177% | inhibition in vivo at 80 mg/kg [3]: 24% | inhibition [4]: Active | Activity (Mus musculus [5]): Active | Activity (Mus musculus [6]): 93% | inhibition in vivo at 160 mg/kg [7]: 18% | Activity (Mus musculus [8]): 210% | inhibition in vivo at 80 mg/kg (Mus musculus [9]): 54% | inhibition in vivo at 80 mg/kg (Mus musculus [10]): 67% | inhibition in vivo at 80 mg/kg (Mus musculus [11]): 24% | Activity (Mus musculus [12]): Active | Activity (Mus musculus [13]): Active | inhibition in vivo at 160 mg/kg (Mus musculus [14]): 79% | inhibition in vivo at 160 mg/kg (Mus musculus [15]): 20% | inhibition in vivo at 80 mg/kg (Mus musculus [16]): 57% | inhibition in vivo at 160 mg/kg (Mus musculus [17]): 35% | Activity (Mus musculus [18]): 58% | inhibition in vivo at 80 mg/kg [19]: 19% | Ratio IC50 [20]: 15 | inhibition in vivo at 80 mg/kg (Mus musculus [21]): 9% | Activity (Mus musculus [22]): inactive | Activity (Mus musculus [23]): 78% | Activity (Mus musculus [24]): Active | inhibition in vivo at 80 mg/kg (Mus musculus [25]): 16% | Activity (Mus musculus [26]): 39% | Activity (Mus musculus [27]): 53%
